According to ChEMBL document CHEMBL4014329, “Selective Inhibition of Escherichia coli RNA and DNA Topoisomerase I by Hoechst 33258 Derived Mono- and Bisbenzimidazoles” (J Med Chem, 2017):
Values after ≈ are worked out from the molar mass of the structure shown. Active and inactive are the calls of the source. The calls are words filed in the database; no cut-off is given here.

Legend:
Enterococcus faecium = assay: Antibacterial activity against Enterococcus faecium BM4105RF after 24 hrs by microbroth dilution method; format: functional
Method in brief: (§1)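 Mueller-Hinton broth cultures grown at 37 °C with shaking to log phase, pelleted, resuspended in 0.85% saline to OD625 0.1. Broth microdilution per CLSI guidelines, final inoculum 5 × 10^5 CFU/mL, in triplicate, 24 h at 37 °C. Growth read as OD625. MIC is the lowest concentration giving complete growth inhibition versus untreated controls.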

Enterococcus faecalis = assay: Antibacterial activity against Enterococcus faecalis ATCC 29212 after 24 hrs by microbroth dilution method; format: functional; conditions: ATCC 29212, 24 h
Method in brief: (§2)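 Microbroth dilution per CLSI guidelines. Organisms grown in Mueller−Hinton broth at 37 °C with shaking to log phase, pelleted, resuspended in 0.85% saline to OD625 0.1. Final inoculum 5 × 10^5 CFU/mL; triplicate; 24 h at 37 °C. OD625 read; MIC = lowest concentration completely inhibiting growth versus untreated controls.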

[1] = tested on: Staphylococcus epidermidis; assay: Antibacterial activity against Staphylococcus epidermidis ATCC 12384 after 24 hrs by microbroth dilution method; format: functional; conditions: ATCC 12384, 24 h; method in brief: as §2
Staphylococcus aureus [2] = assay: Antibacterial activity against Staphylococcus aureus ATCC 33591 after 24 hrs by microbroth dilution method; format: functional; conditions: ATCC 33591, 24 h; method in brief: as §2
Staphylococcus aureus [3] = assay: Antibacterial activity against methicillin-resistant Staphylococcus aureus A960649 after 24 hrs by microbroth dilution method; format: functional; conditions: A960649, 24 h; method in brief: as §1
Staphylococcus aureus [4] = assay: Antibacterial activity against Staphylococcus aureus ATCC 29213 after 24 hrs by microbroth dilution method; format: functional; conditions: ATCC 29213, 24 h; method in brief: as §2
[5] = Binding affinity to dA60.dT60 B-DNA duplex (unknown origin) assessed as change in melting temperature at 10 uM by UV-vis spectrophotometric analysis
Method in brief: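 UV melting of dA60·dT60 at 1 μM/duplex with compound at 10 μM. Buffer 10 mM sodium cacodylate, 0.1 mM EDTA, 100 mM NaCl, pH 7.0; duplex pre-annealed from 95 °C. Compound stocks in DMSO diluted into buffer. Heating at 0.2 °C/min, monitored at 260 nm, points every 1.0 °C; Tm taken from derivatives.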

Staphylococcus aureus [6] = assay: Antibacterial activity against methicillin-resistant Staphylococcus aureus 33591 after 24 hrs by microbroth dilution method; format: functional; conditions: Staphylococcus aureus, 33591, 24 h; method in brief: as §1
Shigella flexneri = assay: Antibacterial activity against Shigella flexneri 2457NR517 after 24 hrs by microbroth dilution method; format: functional; conditions: 2457NR517, 24 h; method in brief: as §1
Escherichia coli [7] = assay: Antibacterial activity against Escherichia coli ATCC 25922 after 24 hrs by microbroth dilution method; format: functional; conditions: ATCC 25922, 24 h; method in brief: as §2
Escherichia coli [8] = assay: Antibacterial activity against Escherichia coli K-12 after 24 hrs by microbroth dilution method; format: functional; conditions: K-12, 24 h; method in brief: as §2
Acinetobacter baumannii = assay: Antibacterial activity against Acinetobacter baumannii ATCC 19606 after 24 hrs by microbroth dilution method; format: functional; conditions: ATCC 19606 = CIP 70.34 = JCM 6841, 24 h; method in brief: as §2
Pseudomonas aeruginosa = assay: Antibacterial activity against Pseudomonas aeruginosa ATCC 27853 after 24 hrs by microbroth dilution method; format: functional; conditions: ATCC 27853, 24 h; method in brief: as §2
Klebsiella pneumoniae = assay: Antibacterial activity against Klebsiella pneumoniae NR15410 after 24 hrs by microbroth dilution method; format: functional; conditions: NR15410, 24 h; method in brief: as §2
Enterobacter cloacae = assay: Antibacterial activity against Enterobacter cloacae ATCC 13047 after 24 hrs by microbroth dilution method; format: functional; conditions: ATCC 13047, 24 h; method in brief: as §2
Citrobacter freundii = assay: Antibacterial activity against Citrobacter freundii 4747CFAA after 24 hrs by microbroth dilution method; format: functional; method in brief: as §2
[9] = Binding affinity to dA60.dT60 B-DNA duplex (unknown origin) assessed as induction of biphasic transition at <5 uM by UV-vis spectrophotometric analysis
Escherichia coli [10] = assay: Inhibition of Escherichia coli DNA gyrase using relaxed plasmid pBAD-GFPuv as substrate after 30 mins by agarose gel electrophoresis
Escherichia coli [11] = assay: Inhibition of Escherichia coli RNA topoisomerase 1 using circular RNA as substrate up to 50 uM after 1.5 hrs by SDS-PAGE analysis
Method in brief: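 10 nM E. coli topoisomerase I premixed with reaction buffer and inhibitor diluted in DMSO, then circular RNA substrate added; 1.5 h incubation. Stopped with proteinase K/SDS/EDTA buffer. Trefoil RNA knot product separated from circular substrate on 15% TBE−urea gels and detected by phosphorimaging. DMSO-only control included.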

DU-145 = assay: Cytotoxicity against human DU145 cells after 48 hrs by SRB assay; format: cell-based; conditions: human, du-145, 48 h
Method in brief: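 Cells cultured per ATCC protocols, seeded and grown 24 h (37 °C, 5% CO2), then treated in triplicate at final 20, 10, 5, 2.5, 1.25, 0.625 and 0.0625 μM for 48 h. Fixed with cold TCA (16% final, 4 °C, 1 h), stained with SRB in 1% acetic acid, dye solubilized in 10 mM Tris base, A560 read. IC50 derived; study in duplicate.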

Structure (SMILES) | MIC (Enterococcus faecium) [µg/mL] | MIC (Enterococcus faecalis) [µg/mL] | MIC [1] [µg/mL] | MIC (Staphylococcus aureus [2]) [µg/mL] | MIC (Staphylococcus aureus [3]) [µg/mL] | MIC (Staphylococcus aureus [4]) [µg/mL] | ΔTm [5] [°C] | MIC (Staphylococcus aureus [6]) [µg/mL] | MIC (Shigella flexneri) [µg/mL] | MIC (Escherichia coli [7]) [µg/mL] | MIC (Escherichia coli [8]) [µg/mL] | MIC (Acinetobacter baumannii) [µg/mL] | MIC (Pseudomonas aeruginosa) [µg/mL] | MIC (Klebsiella pneumoniae) [µg/mL] | MIC (Enterobacter cloacae) [µg/mL] | MIC (Citrobacter freundii) [µg/mL] | Activity [9] | inhibition (Escherichia coli [10]) | inhibition (Escherichia coli [11]) | Activity (DU-145)
C#CCOCCCCCCOc1ccc(-c2nc3ccc(N4CCN(C)CC4)cc3[nH]2)cc1 | > 32 | 16 to 32 (≈ 35.8 to 71.7 µM) | > 32 | 16 to 32 (≈ 35.8 to 71.7 µM) | > 32 | 16 to 32 (≈ 35.8 to 71.7 µM) | 1.4 | > 32 | > 32 | 16 (≈ 35.8 µM) | 16 (≈ 35.8 µM) | > 32 | 16 (≈ 35.8 µM) | > 32 | > 32 | > 32 | Active |  |  | 
C#CCOc1ccc(-c2nc3ccc(N4CCN(C)CC4)cc3[nH]2)cc1 | > 32 | 16 to 32 (≈ 46.2 to 92.4 µM) | > 32 | 16 to 32 (≈ 46.2 to 92.4 µM) | > 32 | ≥ 32 | 2.6 | > 32 | > 32 | 16 (≈ 46.2 µM) | 16 (≈ 46.2 µM) | > 32 | 16 (≈ 46.2 µM) | > 32 | > 32 | > 32 | Active |  |  | 
C#CCCCCCCc1cn(CCOc2ccc(-c3nc4ccc(N5CCN(C)CC5)cc4[nH]3)cc2)nn1 | > 32 | 16 to 32 (≈ 31.3 to 62.5 µM) | > 32 | 16 to 32 (≈ 31.3 to 62.5 µM) |  | 16 to 32 (≈ 31.3 to 62.5 µM) | 0.5 |  | > 32 | 16 (≈ 31.3 µM) | 16 (≈ 31.3 µM) | > 32 | 16 (≈ 31.3 µM) | > 32 | > 32 | > 32 | Active |  |  | 
CN1CCN(c2ccc3nc(-c4ccc(OCc5cn(CCN=[N+]=[N-])nn5)cc4)[nH]c3c2)CC1 | > 32 | 16 to 32 (≈ 34.9 to 69.8 µM) | > 32 | 16 to 32 (≈ 34.9 to 69.8 µM) | > 32 | 16 to 32 (≈ 34.9 to 69.8 µM) | 1.2 | > 32 | > 32 | 16 (≈ 34.9 µM) | 16 (≈ 34.9 µM) | > 32 | 16 (≈ 34.9 µM) | > 32 | > 32 | > 32 | Active |  |  | 
C#CCOCCCCOc1ccc(-c2nc3ccc(-c4nc5ccc(N6CCN(C)CC6)cc5[nH]4)cc3[nH]2)cc1 | 1 to 2 (≈ 1.87 to 3.74 µM) |  | 4 (≈ 7.48 µM) |  | 1 to 2 (≈ 1.87 to 3.74 µM) |  |  | 1 (≈ 1.87 µM) | 4 (≈ 7.48 µM) | 8 to 16 (≈ 15 to 29.9 µM) |  | 8 (≈ 15 µM) | 16 (≈ 29.9 µM) | > 32 | > 32 |  |  | inactive | inactive | Toxic
CN1CCN(c2ccc3nc(-c4ccc(OCCCNC(=O)OC(C)(C)C)cc4)[nH]c3c2)CC1 | > 32 | 16 to 32 (≈ 34.4 to 68.7 µM) | > 32 | 16 to 32 (≈ 34.4 to 68.7 µM) | > 32 | 16 to 32 (≈ 34.4 to 68.7 µM) | 1 | > 32 | > 32 | 16 (≈ 34.4 µM) | 16 (≈ 34.4 µM) | > 32 | 16 (≈ 34.4 µM) | > 32 | > 32 | > 32 | Active |  |  | 
COC(=O)c1cc(N2CCN(C)CC2)cc2[nH]c(-c3ccc(O)cc3)nc12 | > 32 | 16 to 32 (≈ 43.7 to 87.3 µM) | > 32 | 16 to 32 (≈ 43.7 to 87.3 µM) | > 32 | 16 to 32 (≈ 43.7 to 87.3 µM) | 0 | > 32 | > 32 | 16 (≈ 43.7 µM) | 16 (≈ 43.7 µM) | > 32 | 16 (≈ 43.7 µM) | > 32 | > 32 | > 32 | Active |  |  | 
